{
  "source": "ChEMBL document CHEMBL4265873",
  "about": "“Design and discovery of silybin analogues as antiproliferative compounds using a ring disjunctive - Based, natural product lead optimization approach” (Eur J Med Chem, 2017)",
  "key": {"2008 [1]": {"system": "2008", "experiment": "Induction of cell cycle arrest in human OV2008 cells assessed as cell accumulation at G2 phase at 4 uM incubated for 12 hrs by propidium iodide staining based flow cytometry (reference value: 2.5%)", "format": "functional", "summary_of_the_method": "(§1)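 OV2008 cells were plated at 1x10^6 cells/well and incubated with 0, 2 or 4 µM for 12 h. Cells were trypsinised, washed and resuspended in ice-cold PBS, then stained with propidium iodide for at least 15 min. Phase distribution was measured by flow cytometry. Means ± SD of three independent experiments in triplicate.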"}, "ZR-75-1": {"system": "ZR-75-1", "experiment": "Cytotoxicity in human ZR-75-1 cells assessed as reduction in cell viability incubated for 68 hrs by MTT assay", "format": "functional, cell-based", "conditions": "ZR-75-1, 68 h", "summary_of_the_method": "(§2)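 Cells were trypsinised and seeded at 5x10^3 cells/well. Compound was added at 0, 0.1, 0.3, 1, 3, 10, 30 and 100 µM for 68 h. MTT (4 mg/mL solution) was then added for 4 h, and the formazan was dissolved in DMSO. Absorbance read at 570 nm. IC50 was derived from % survival across the eight concentrations. Mean ± SD of three independent experiments, each in triplicate.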"}, "[2]": {"experiment": "Selectivity index, ratio of IC50 for cytotoxicity in CHO cells incubated for 68 hrs by MTT assay to IC50 for cytotoxicity in human A2780 cells incubated for 68 hrs by MTT assay", "format": "toxicity, cell-based", "conditions": "Chinese hamster (CHO cells), CHO cells versus A2780 cells, read-out: Ratio IC50"}, "Homo sapiens [3]": {"species_on_record": "Homo sapiens", "experiment": "Inhibition of tubulin alpha in human OV2008 cells assessed as induction of disturbance in cellular microtubule shape and integrity at 2 to 4 uM after overnight incubation by immunofluorescence analysis", "format": "cell-based"}, "PANC-1": {"system": "PANC-1", "experiment": "Cytotoxicity in human PANC1 cells assessed as reduction in cell viability incubated for 68 hrs by MTT assay", "format": "functional, cell-based", "conditions": "PANC-1, 68 h", "summary_of_the_method": "as §2"}, "A2780 [4]": {"system": "A2780", "experiment": "Induction of morphological changes in human A2780 cells at 1 to 4 uM incubated for 68 hrs", "format": "functional, cell-based", "summary_of_the_method": "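OV2008 and A2780 cells, with CHO alongside, were exposed to 0, 1, 2 or 4 µM for 68 h. Each triplicate treatment was photographed at 20X under an inverted microscope to assess morphology.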"}, "[5]": {"experiment": "Selectivity index, ratio of IC50 for cytotoxicity in HEK293 cells incubated for 68 hrs by MTT assay to IC50 for cytotoxicity in human OV2008 cells incubated for 68 hrs by MTT assay", "format": "toxicity, cell-based", "conditions": "HEK293 cells versus OV2008 cells, read-out: Ratio IC50"}, "2008 [6]": {"system": "2008", "experiment": "Induction of cell cycle arrest in human OV2008 cells assessed as cell accumulation at G1 phase at 2 uM incubated for 12 hrs by propidium iodide staining based flow cytometry (reference value: 79.1%)", "format": "functional", "summary_of_the_method": "as §1"}, "Homo sapiens [7]": {"species_on_record": "Homo sapiens", "experiment": "Inhibition of tubulin alpha in human OV2008 cells assessed as induction of disturbance in cellular microtubule shape and integrity by measuring cell shrinkage and rounding at 2 to 4 uM after overnight incubation by immunofluorescence analysis", "format": "cell-based"}, "2008 [8]": {"system": "2008", "experiment": "Induction of cell cycle arrest in human OV2008 cells assessed as cell accumulation at G2 phase at 2 uM incubated for 12 hrs by propidium iodide staining based flow cytometry (reference value: 2.5%)", "format": "functional", "summary_of_the_method": "as §1"}, "A2780 [9]": {"system": "A2780", "experiment": "Cytotoxicity in human A2780 cells assessed as reduction in cell viability incubated for 68 hrs by MTT assay", "format": "functional, cell-based", "conditions": "A2780, 68 h", "summary_of_the_method": "as §2"}, "A2780 [10]": {"system": "A2780", "experiment": "Induction of apoptosis in human A2780 cells assessed as apoptosis cells level at 2 uM incubated for 12 hrs by Alexa Fluor 488 annexin V and mito-tracker red CMXRos dye staining based flow cytometry (reference value: 0.0%)", "format": "functional", "summary_of_the_method": "(§3)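 Cells in complete medium were treated with 0, 2 or 4 µM for 12 h, then trypsinised. They were stained with MitoTracker Red (4 µL of 10 µM working solution per 1 mL of cells) for 30 min at 37 °C under 5% CO2. Cells were then resuspended in annexin-binding buffer with Alexa Fluor 488 annexin V for 15 min. Flow cytometry emission read at 530 and 585 nm. Two independent experiments, each in triplicate.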"}, "A2780 [11]": {"system": "A2780", "experiment": "Induction of apoptosis in human A2780 cells assessed as apoptosis cells level at 4 uM incubated for 12 hrs by Alexa Fluor 488 annexin V and mito-tracker red CMXRos dye staining based flow cytometry (reference value: 0.0%)", "format": "functional", "summary_of_the_method": "as §3"}, "MCF7": {"system": "MCF7", "experiment": "Cytotoxicity in human MCF7 cells assessed as reduction in cell viability incubated for 68 hrs by MTT assay", "format": "functional, cell-based", "conditions": "MCF7, 68 h", "summary_of_the_method": "as §2"}, "2008 [12]": {"system": "2008", "experiment": "Reduction in mitochondrial potential in human OV2008 cells at 2 uM incubated for 12 hrs by Alexa Fluor 488 annexin V and mito-tracker red CMXRos dye staining based flow cytometry", "format": "functional, cell-based", "summary_of_the_method": "as §3"}, "Homo sapiens [13]": {"species_on_record": "Homo sapiens", "experiment": "Inhibition of tubulin alpha in human OV2008 cells assessed as reduction in alpha-tubulin fluorescence at 2 to 4 uM after overnight incubation by immunofluorescence analysis", "format": "cell-based"}, "OV2008 (Homo sapiens)": {"system": "OV2008 (Homo sapiens)", "experiment": "Induction of cell cycle arrest in human OV2008 cells assessed as increase in cell accumulation at subG1 phase at 2 to 4 uM incubated for 12 hrs by propidium iodide staining based flow cytometry"}, "MDA-MB-231": {"system": "MDA-MB-231", "experiment": "Cytotoxicity in human MDA-MB-231 cells assessed as reduction in cell viability incubated for 68 hrs by MTT assay", "format": "functional, cell-based", "conditions": "MDA-MB-231, 68 h", "summary_of_the_method": "as §2"}, "HEK293": {"system": "HEK293", "experiment": "Cytotoxicity in HEK293 cells assessed as reduction in cell viability incubated for 68 hrs by MTT assay", "format": "cell-based", "conditions": "Homo sapiens, HEK293, 68 h", "summary_of_the_method": "as §2"}, "A2780 [14]": {"system": "A2780", "experiment": "Reduction in mitochondrial potential in human A2780 cells at 2 uM incubated for 12 hrs by Alexa Fluor 488 annexin V and mito-tracker red CMXRos dye staining based flow cytometry", "format": "functional, cell-based", "summary_of_the_method": "as §3"}, "A2780 [15]": {"system": "A2780", "experiment": "Potency index, ratio of IC50 for silybin to IC50 for test compound for cytotoxicity in human A2780 cells assessed as reduction in cell viability incubated for 68 hrs by MTT assay", "format": "functional"}, "2008 [16]": {"system": "2008", "experiment": "Cytotoxicity in human OV2008 cells assessed as reduction in cell viability incubated for 68 hrs by MTT assay", "format": "functional, cell-based", "conditions": "Homo sapiens, 2008, 68 h", "summary_of_the_method": "as §2"}, "[17]": {"experiment": "Selectivity index, ratio of IC50 for cytotoxicity in human CRL1459 cells incubated for 68 hrs by MTT assay to IC50 for cytotoxicity in human OV2008 cells incubated for 68 hrs by MTT assay", "format": "toxicity, cell-based", "conditions": "CRL1459 cells versus OV2008 cells, read-out: Ratio IC50"}, "BT-20": {"system": "BT-20", "experiment": "Cytotoxicity in human BT20 cells assessed as reduction in cell viability incubated for 68 hrs by MTT assay", "format": "functional, cell-based", "conditions": "BT-20, 68 h", "summary_of_the_method": "as §2"}, "CHO": {"system": "CHO", "experiment": "Cytotoxicity in CHO cells assessed as reduction in cell viability incubated for 68 hrs by MTT assay", "format": "cell-based", "conditions": "Cricetulus griseus", "summary_of_the_method": "as §2"}, "2008 [18]": {"system": "2008", "experiment": "Induction of cell cycle arrest in human OV2008 cells assessed as cell accumulation at S phase at 4 uM incubated for 12 hrs by propidium iodide staining based flow cytometry (reference value: 5.2%)", "format": "functional", "summary_of_the_method": "as §1"}, "DU-145": {"system": "DU-145", "experiment": "Cytotoxicity in human DU145 cells assessed as reduction in cell viability incubated for 68 hrs by MTT assay", "format": "functional, cell-based", "conditions": "DU-145, 68 h", "summary_of_the_method": "as §2"}, "2008 [19]": {"system": "2008", "experiment": "Induction of cell cycle arrest in human OV2008 cells assessed as cell accumulation at subG1 phase at 2 uM incubated for 12 hrs by propidium iodide staining based flow cytometry (reference value: 11.3%)", "format": "functional", "summary_of_the_method": "as §1"}},
  "note": "Activity calls are given as the source filed them. The calls are words filed in the database; no cut-off is given here.",
  "data": [
    {"smiles": "O=C(/C=C/c1cccc(OCc2ccccc2)c1)c1ccc(O)cc1", "values": [
      {"measurement": "Activity", "setting": "2008 [1]", "value": 1.9, "unit": "%"},
      {"measurement": "IC50", "setting": "ZR-75-1", "value": 4.9, "unit": "µM"},
      {"measurement": "selectivity ratio at 68 h", "setting": "[2]", "value": "6 to 30"},
      {"measurement": "inhibition", "setting": "Homo sapiens [3]", "value": "Active"},
      {"measurement": "IC50", "setting": "PANC-1", "value": 2.6, "unit": "µM"},
      {"measurement": "Activity", "setting": "A2780 [4]", "value": "Active"},
      {"measurement": "selectivity ratio at 68 h", "setting": "[5]", "value": "6 to 30"},
      {"measurement": "Activity", "setting": "2008 [6]", "value": 58.4, "unit": "%"},
      {"measurement": "inhibition", "setting": "Homo sapiens [7]", "value": "Active"},
      {"measurement": "Activity", "setting": "2008 [8]", "value": 2.7, "unit": "%"},
      {"measurement": "IC50", "setting": "A2780 [9]", "value": 1, "unit": "µM"},
      {"measurement": "Activity", "setting": "A2780 [10]", "value": 37.3, "unit": "%"},
      {"measurement": "Activity", "setting": "A2780 [11]", "value": 38, "unit": "%"},
      {"measurement": "IC50", "setting": "MCF7", "value": 2.8, "unit": "µM"},
      {"measurement": "Activity", "setting": "2008 [12]", "value": "Active"},
      {"measurement": "inhibition", "setting": "Homo sapiens [13]", "value": "Active"},
      {"measurement": "Activity", "setting": "OV2008 (Homo sapiens)", "value": "Dose-dependent effect"},
      {"measurement": "IC50", "setting": "MDA-MB-231", "value": 2.9, "unit": "µM"},
      {"measurement": "IC50", "setting": "HEK293", "value": 5.4, "unit": "µM"},
      {"measurement": "Activity", "setting": "A2780 [14]", "value": "Active"},
      {"measurement": "Ratio IC50", "setting": "A2780 [15]", "value": "30 - 200"},
      {"measurement": "IC50", "setting": "2008 [16]", "value": 0.8, "unit": "µM"},
      {"measurement": "selectivity ratio at 68 h", "setting": "[17]", "value": "6 to 30"},
      {"measurement": "IC50", "setting": "BT-20", "value": 5.1, "unit": "µM"},
      {"measurement": "IC50", "setting": "CHO", "value": 8.1, "unit": "µM"},
      {"measurement": "Activity", "setting": "2008 [18]", "value": 5.2, "unit": "%"},
      {"measurement": "IC50", "setting": "DU-145", "value": 6.3, "unit": "µM"},
      {"measurement": "Activity", "setting": "2008 [19]", "value": 25.5, "unit": "%"}
    ]}
  ]
}
